PfM18AAP inh – PfM18AAP inhibitors, malaria aminopeptidase, primary screen, biochemical, QFRET, recombinant enzyme. M18 aspartyl aminopeptidase (Plasmodium falciparum 3D7). H-Glu-NHMec fluorogenic cleavage. inhibition, % at 7.35 µM. actives 1.2% (n = 290,000);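 active = inhibition above the campaign mean inhibition over all tested compounds plus 3 SD, cut at about 28% in these data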
PfGluPho inh – PfG6PD enzyme inhibitors, primary screen, biochemical, fluorescence intensity, uHTS; actives 0.78% (n = 350,000); PfGluPho enzyme, NADPH resazurin-diaphorase fluorescence; AID 504690, 2011; glucose-6-phosphate dehydrogenase-6-phosphogluconolactonase (Plasmodium falciparum 3D7); inhibition, % at 20 µM;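 active = inhibition reaching at least a set limit at 20 µM in the primary screen, cut at about 59% in these data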
UBC13 polyUb – UBC13 polyubiquitin chain formation inhibitors, primary screen, biochemical, TR-FRET, uHTS; inhibition, % at 20 µM; actives 0.47% (n = 330,000); in the data active = inhibition above about 45%, passing the limit was not always enough
Target sequence (P61088 whole entry, looked up): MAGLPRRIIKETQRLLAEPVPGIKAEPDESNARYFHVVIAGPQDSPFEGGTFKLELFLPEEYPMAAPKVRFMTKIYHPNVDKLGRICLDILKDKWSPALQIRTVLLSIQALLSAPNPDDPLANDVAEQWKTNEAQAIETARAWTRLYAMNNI
EBNA-1 inh – EBNA-1 DNA-binding inhibitors, primary screen, biochemical, fluorescence polarization. inhibition, % at 14.8 µM. actives 0.34% (n = 300,000); in the data active = inhibition above about 28%
ZTA DNA inh – ZTA (EBV) inhibition in EBNA-1 counter-screen. actives 0.15% (n = 320,000). ZTA-DNA binding, fluorescence polarization. P03206. AID 2234. inhibition, % at 11 µM; in the data active = inhibition above about 33%
Target sequence (P03206 whole entry, looked up): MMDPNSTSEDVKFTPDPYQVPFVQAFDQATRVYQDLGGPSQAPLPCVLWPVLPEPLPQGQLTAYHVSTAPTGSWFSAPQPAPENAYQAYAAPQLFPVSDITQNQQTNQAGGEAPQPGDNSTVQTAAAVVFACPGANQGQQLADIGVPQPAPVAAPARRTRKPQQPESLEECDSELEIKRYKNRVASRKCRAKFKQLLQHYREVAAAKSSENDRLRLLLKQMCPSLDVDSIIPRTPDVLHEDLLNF
Apaf-1 inh – inhibitors of human Apaf-1 apoptosome, primary screen, biochemical, DEVD-Rh110 fluorescence, uHTS; Apoptotic protease-activating factor 1 (Homo sapiens), O14727; reconstituted apoptosome caspase-3 activity; inhibition, % at 20 µM; actives 0.71% (n = 330,000); active = inhibition of at least 40% at 20 µM
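System: Apoptosome proteins | Medium: Hepes pH 7.5 with detergent and BSA | Also added: Cytochrome c trigger plus (Z-DEVD)2-Rh110 caspase-3 substrate | Incubation: 30 min compound preincubation, 50 min activation, room temperature | Detection: Rhodamine 110 fluorescence at Ex 480/Em 540 nm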
Apaf-1 inh conf – Apaf-1 inhibitors, single-dose retest, confirmation, biochemical, fluorescence, DEVD-Rh110, 20 µM. AID 504614, 2011. actives 25% (n = 1,800). shares compounds with Apaf-1 inh. reconstituted apoptosome, caspase-3 DEVD-Rh110 fluorescence. inhibition, % at 20 µM;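 active = mean inhibition of at least 40% at 20 µM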
Rh110 quench – Rh110 fluorescence interference by putative Apaf-1 inhibitors, confirmation, artefact control for Apaf-1 inhibitor project, biochemical, 20 µM; shares compounds with Apaf-1 inh; quenched caspase reaction; activation (fluorescence interference), % at 20 µM; 1,800 tested, under 10 active;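 active = signal rise of 40% or more at 20 µM, treated as a fluorescence artifact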
Apaf1 inh interf – fluorescence interference of Apaf-1 inhibitor hits, dose response, artefact control for Apaf-1 inhibitor project. shares compounds with Apaf-1 inh. fluorescence interference counterscreen, Apaf-1 assay format. IC50, µM. 460 tested, under 10 active. AID 588538, 2011; call rule not given here
Of the large screens only hits and unclear results are named; the others gave an inactive call (follow-up assays come after a bar, where shown). Only some compounds are listed: those with a hit (about 2.9% of all), similar ones and a draw of the others.

O=C1c2cc(F)ccc2-n2c1nc1ccccc1c2=O	Apaf-1 inh 62.6 | Apaf-1 inh conf 51.8 | Rh110 quench inactive | Apaf1 inh interf inactive
Cc1cc(C)cc(N(CC(=O)NC(C)C)C(=O)CCC(=O)Nc2ccccn2)c1	none
COc1ccc(CCn2c(N)c(S(=O)(=O)c3cccs3)c3nc4ccccc4nc32)cc1OC	none
COc1ccc(-n2nc3c(c2NC(=O)CCl)CSC3)cc1	none
Cc1cc2cc(CNC(=O)c3ccc(S(=O)(=O)N4CCCCC4)cc3)ccc2n1C	Apaf-1 inh 53 | Apaf-1 inh conf inactive | Rh110 quench inactive
Cc1ccc2nc(NC(=O)COC(=O)CSc3nc(C)cc(C)n3)sc2c1	none
CCN(CC)CCNC(=O)c1ccc(NC(=O)C2CC(=O)N(CCc3ccc(OC)c(OC)c3)C2)cc1 (stereo unspecified)	Apaf-1 inh 47.2 (no result: PfM18AAP inh, EBNA-1 inh) | Apaf-1 inh conf inactive | Rh110 quench inactive
COc1ccc2c(c1)c(/C=N/Nc1nc3ccccc3[nH]1)c(C)n2C	Apaf-1 inh 43.5 | Apaf-1 inh conf inactive | Rh110 quench inactive
CCCCCCCCCCCCN1[C@@H](CC(=O)O)c2cc(C(F)(F)F)ccc2S1(=O)=O	Apaf-1 inh 41 (no result: PfM18AAP inh) | Apaf-1 inh conf inactive | Rh110 quench inactive
C(=N\Nc1ncnc2sc3c(c12)CCC3)/c1cccs1	none (no result: PfGluPho inh)
CN=c1scc(-c2cccs2)n1/N=C/c1ccccc1O	none
CCN(CC(=O)Nc1ccc2c(c1)OCCO2)C(=O)/C=C/c1ccc(OC)cc1OC	Apaf-1 inh 64 | Apaf-1 inh conf inactive | Rh110 quench inactive
Cc1ccc(S(=O)(=O)N2CCOCC2)cc1C(=O)OCC(=O)NCCc1ccc(F)cc1	none (no result: PfM18AAP inh, EBNA-1 inh, ZTA DNA inh)
CCN1/C(=C/c2ccc3ccccc3[n+]2CC)C=Cc2ccccc21	Apaf-1 inh 41 | Apaf-1 inh conf inactive | Rh110 quench inactive
CCOc1ccccc1N1CCN(C(=O)c2ccccc2)CC1	none
CC(=O)Oc1ccc(N(C(C)=O)S(=O)(=O)c2ccccc2)c2ccccc12	none (no result: PfM18AAP inh, UBC13 polyUb, EBNA-1 inh, ZTA DNA inh, Apaf-1 inh)
Cc1ccc(-c2ccc(/C=N/N=C3/NC(=O)C(CC(=O)O)S3)o2)c([N+](=O)[O-])c1 (stereo unspecified)	Apaf-1 inh 74.0 | Apaf-1 inh conf inactive | Rh110 quench inactive
O=C(COC(=O)C1CC(=O)N(c2ccccc2)C1)c1ccccc1 (stereo unspecified)	none
Clc1ccccc1OCc1nn2c(-c3ccncc3)nnc2s1	Apaf-1 inh 40.6 | Apaf-1 inh conf 50.1 | Rh110 quench inactive | Apaf1 inh interf inactive
NS(=O)(=O)c1ccc(NC2=CC(=O)C(=O)c3ccccc32)cc1	Apaf-1 inh 95.0 | Apaf-1 inh conf 97.6 | Rh110 quench inactive | Apaf1 inh interf inactive
Cc1c(Cl)cccc1N=C1SCCN1C(=O)CN1C(=O)NC2(CCCC2)C1=O	Apaf-1 inh 40 (no result: PfM18AAP inh) | Apaf-1 inh conf inactive | Rh110 quench inactive
Cc1ccc(-c2nn3c(C)nnc3c3ccccc23)cc1S(=O)(=O)NCc1ccco1	Apaf-1 inh 43.5 | Apaf-1 inh conf 61.2 | Rh110 quench inactive | Apaf1 inh interf inactive
O=C(c1ccc2nc(-c3ccco3)c(-c3ccco3)nc2c1)N1CCN(c2ccccc2)CC1	Apaf-1 inh 40.2 | Apaf-1 inh conf inactive | Rh110 quench inactive

Assay outcomes as filed in PubChem.
